The values that follow come from ChEMBL document CHEMBL3259754, “Purine derivatives as potent Bruton's tyrosine kinase (BTK) inhibitors for autoimmune diseases” (Bioorg Med Chem Lett, 2014).

Each structure is given as a SMILES string.

In general, IC50 refers to the concentration at which inhibition is half-maximal. A high value points to weaker potency in that assay. The term Papp A→B denotes the apparent permeability from the apical to the basolateral side of a cell layer. Usually Papp B→A stands for how fast a substance crosses the layer from the basolateral side. By solubility is commonly meant how much of the substance goes into solution per volume. A word on the Cmax: it is the maximum level reached in the sampled fluid or tissue. One may read the AUC as the area under the concentration-time curve, a measure of exposure. One may read the half-life as how long it takes for the measured level to halve. High values mean slow loss, low ones fast loss.

The target in series [1] is Tyrosine-protein kinase BTK (Homo sapiens, UniProt Q06187). Kind of series: Inhibition of full length human wild type his-tagged BTK expressed in Sf9 cells using biotinylated peptide as substrate after 1 hr by Fluorescence assay.
The nature of series [2]: Selectivity ratio of IC50 for JAK2 (unknown origin) to IC50 for full length human wild type his-tagged BTK expressed in Sf9 cells.
Series [3] can be described thus: Selectivity ratio of IC50 for Flt3 (unknown origin) to IC50 for full length human wild type his-tagged BTK expressed in Sf9 cells.
Series [4] can be described thus: Selectivity ratio of IC50 for ITK (unknown origin) to IC50 for full length human wild type his-tagged BTK expressed in Sf9 cells.
The test system of series [5] is Liver microsome. Put plainly: Stability in rat liver microsomes assessed as compound remaining. Type of series: ADME. (In general: Microsomes from liver hold many membrane-bound enzymes, among them those of drug oxidation.)
For a further series, the system named is Liver. Kind of series: Stability in mouse liver microsomes assessed as compound remaining. It counts as ADME.
Series [6] can be described thus: Permeability of the compound by PAMPA. Type of series: physicochemical. The note with it: read-out: permeability. A general note: The PAMPA barrier holds no transporters, so it reflects passive diffusion.
Series [7] in a line: Apparent permeability from apical to basolateral side of human Caco2 cells. The note with it: Caco-2. It counts as ADME, cell-based. On the technique in general: Caco-2 monolayers are a common model of the intestinal barrier.
Series [8] in a line: Apparent permeability from basolateral to apical side of human Caco2 cells. It counts as ADME, cell-based. Particulars: Caco-2.
A short description of series [9]: Aqueous solubility of the compound at pH 1. It counts as physicochemical.
Series [10] in a line: Aqueous solubility of the compound at pH 6. Type of series: physicochemical.
A short description of series [11]: Cmax in CD1 mouse at 30 mg/kg, ip. Type of series: ADME, organism-based. Also on record: dose 30 mg/kg, route intraperitoneal. The note with it: in vivo. The method, boiled down:
(§1)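 Mouse PK: single 30 mg/kg dose given IP as a Methocel suspension. Cmax, total AUC and t1/2 were taken from plasma exposure after dosing.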

A short description of series [12]: AUC (total) in CD1 mouse at 30 mg/kg, ip. It counts as ADME, organism-based. Also on record: dose 30 mg/kg, route intraperitoneal. Particulars: plasma. In short, it runs like this: as §1
A short description of series [13]: Half life in CD1 mouse at 30 mg/kg, ip. Type of series: ADME, organism-based. On the set-up: dose 30 mg/kg, route intraperitoneal. The note with it: in vivo. The method, boiled down:
as §1

The subject of series [14] is Liver microsome. Put plainly: Stability in human liver microsomes assessed as compound remaining. It counts as ADME.

Chain of Tyrosine-protein kinase BTK (Q06187 whole entry): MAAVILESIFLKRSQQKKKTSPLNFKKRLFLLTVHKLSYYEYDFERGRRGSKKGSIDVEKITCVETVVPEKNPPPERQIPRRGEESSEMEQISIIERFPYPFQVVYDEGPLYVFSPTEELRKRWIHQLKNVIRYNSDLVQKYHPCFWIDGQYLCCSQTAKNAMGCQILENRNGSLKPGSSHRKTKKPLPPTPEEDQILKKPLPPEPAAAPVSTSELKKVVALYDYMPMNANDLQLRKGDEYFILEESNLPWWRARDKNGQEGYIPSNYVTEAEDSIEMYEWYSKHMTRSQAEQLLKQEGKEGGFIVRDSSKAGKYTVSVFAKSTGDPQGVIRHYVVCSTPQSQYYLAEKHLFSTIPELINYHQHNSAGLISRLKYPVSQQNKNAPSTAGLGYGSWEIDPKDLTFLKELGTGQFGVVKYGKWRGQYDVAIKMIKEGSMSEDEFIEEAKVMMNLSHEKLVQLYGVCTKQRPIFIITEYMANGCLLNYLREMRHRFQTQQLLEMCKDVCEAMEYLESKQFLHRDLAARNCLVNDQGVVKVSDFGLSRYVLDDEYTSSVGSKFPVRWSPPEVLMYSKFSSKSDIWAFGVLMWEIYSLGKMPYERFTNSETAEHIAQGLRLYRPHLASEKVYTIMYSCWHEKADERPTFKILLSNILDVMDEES

The molecule `Cn1cnc2c(Nc3ccc(C(=O)N4CCOCC4)cc3)nc(-c3cccc(NC(=O)c4ccc(C(C)(C)C)cc4)c3)cc21` yielded an IC50 in series [1] of 0.15 µM.
Take `CC(C)(C)c1ccc(C(=O)Nc2cccc(-c3nc(Nc4ccc(C(=O)N5CCOCC5)cc4)c4cccn4n3)c2)cc1`: the half-maximal inhibitory concentration (IC50) in series [1] is > 50 µM.
Consider `Cc1c(NC(=O)c2ccc(C(C)(C)C)cc2)cccc1-c1nc(Nc2ccc(C(=O)N3CCOCC3)cc2)c2ncn(CCCc3ccccc3)c2n1`, for which the IC50 in [1] is > 50 µM. For the same molecule, the values for the Ratio IC50 in series [2], in series [3] and in series [4] were 1, 0.1 and 1, respectively.
Regarding `Cc1c(NC(=O)c2ccc(C(C)(C)C)cc2)cccc1-c1nc(Nc2ccc(C(=O)N3CCOCC3)cc2)c2nc[nH]c2n1`, the Stability with Liver microsome [5] is 36%; in the series on Liver, 68%; with Liver microsome [14], 14%. For the same molecule, the Papp in series [6] is 40.3 ×10⁻⁶ cm/s. Besides, in series [7], the Papp A→B is < 1.5 ×10⁻⁶ cm/s. Also, the Papp B→A in series [8] is < 1.5 ×10⁻⁶ cm/s. In addition, the solubility in series [9] and in series [10] was < 1 µg/mL each time. Besides, in series [11], the Cmax amounted to 3.8 µM. The same molecule had an AUC in series [12] of 32.5 µM·h. This molecule showed a half-life in series [13] of 4.3 h.
Turning to `CC(C)(C)c1ccc(C(=O)Nc2cccc(-c3nccc(Nc4ccc(C(=O)N5CCOCC5)cc4)n3)c2)cc1`, the IC50 in [1] was > 50 µM.
